Screening data (PubChem BioAssay)
TRPML3 ag: agonists of human TRPML3 channel | Q8TDD5 | HEK293 TRPML3-YFP, Fluo-8 calcium fluorescence; 100% = the carbachol control signal | activation, % at 3 µM | 220,000 compounds, 0.29% hits;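 active = activation above its plate's cutoff, the mean activation of the plate's test wells plus 3 SD, cut at about 12% in these data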;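 note: 0% = DMSO only wells and 100% = carbachol wells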
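Test system: TRPML3-YFP stable HEK293 cells. Doses: single point at 3 µM. Incubation: dye loading 1 h 37 °C then 30 min ambient, 125 s read. Signal: Fluo-8 calcium dye fluorescence, ex 470-495, em 515-575 nm. Measure: percent activation from peak-to-basal fluorescence ratio, scaled between DMSO and carbachol.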
V1aR counter: V1a receptor agonism, counter-screen for OXTR agonists. P37288. CHO-V1R cells, Fluo-8 calcium fluorescence, agonist mode; 0% DMSO, 100% 3 nM vasopressin. activation, % at 3 µM. 320,000 compounds, 0.25% hits;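 active = activation above the mean activation of all tested compounds plus 3 SD, per screening run, cut at about 20% in these data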;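 note: signal is peak over basal fluorescence ratio across a 100 second FLIPR read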
Target sequence (P37288 whole entry, looked up): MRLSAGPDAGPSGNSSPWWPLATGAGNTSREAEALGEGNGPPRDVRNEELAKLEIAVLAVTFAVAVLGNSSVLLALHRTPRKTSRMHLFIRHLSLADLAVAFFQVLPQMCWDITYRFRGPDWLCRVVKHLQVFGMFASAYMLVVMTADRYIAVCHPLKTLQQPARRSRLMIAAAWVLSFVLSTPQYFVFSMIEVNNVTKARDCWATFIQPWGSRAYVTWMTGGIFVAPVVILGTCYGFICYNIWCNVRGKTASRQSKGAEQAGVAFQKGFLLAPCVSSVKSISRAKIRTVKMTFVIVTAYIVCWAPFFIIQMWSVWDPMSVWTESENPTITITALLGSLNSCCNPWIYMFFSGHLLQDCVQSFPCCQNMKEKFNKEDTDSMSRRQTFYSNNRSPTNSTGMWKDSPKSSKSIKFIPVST
OXTR potentiator: human OXTR potentiation. P30559. CHO-OTR cells, Fluo-8 calcium fluorescence, potentiator mode; 0% = oxytocin EC15, 100% = EC100. activation, % at 3 µM. 320,000 compounds, 0.061% hits. AID 2445;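 active = activation above that plate's cutoff, the mean activation of tested compounds plus 3 SD, cut at about 6.6% in these data, passing the limit was not always enough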;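 note: 100% uses oxytocin at 75 nM as the full agonist control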
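Assay system: CHO cell line stably expressing human OTR. Reagent: EC15 oxytocin agonist. Dosing: single dose, 3.0 µM nominal final compound concentration. Timing: compound 6 min at room temperature before oxytocin, 100 s read. Signal: kinetic Fluo-8 calcium fluorescence. Controls: oxytocin EC15 low and EC100 high.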
OXTR ag: human OXTR agonism; CHO-OTR cells, Fluo-8 calcium fluorescence; normalized: DMSO 0%, oxytocin 100%; P30559; 320,000 compounds, 0.32% hits; activation, % at 3 µM; AID 2435;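 active = activation above the mean of all tested compounds plus 3 SD, cutoff set per screening run, cut at about 20% in these data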;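 note: peak over basal fluorescence ratio from a 100 s FLIPR kinetic read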
TRPN1 ag: agonists of zebrafish TRPN1 channel. HEK293 zebrafish TRPN1-YFP, Fluo-8 calcium fluorescence; 100% = response to 87 µM carbachol. activation, % at 3 µM. 220,000 compounds, 0.18% hits. AID 1424;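 active = activation above its plate's cutoff, the mean activation of test wells on that plate plus 3 SD, cut at about 19% in these data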;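 note: 0% = DMSO alone and 100% = 87 µM carbachol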
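Material: zebrafish TRPN1-YFP in HEK293 cells; Doses: single test compound dose, 3 µM nominal, 0.3% DMSO; Timing: dye loading 1 h at 37 °C, then 30 min room temperature; Technique: intracellular calcium fluorescence with Fluo-8; Benchmarks: high carbachol 87 µM, low DMSO alone.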
* marks the source's active call; other numbers are inactive results; · = not tested or not shown. Compounds with a hit are over-represented: about 0.58% of the library has one in this group of screens.

SMILES | TRPML3 ag | V1aR counter | OXTR potentiator | OXTR ag | TRPN1 ag
c1ccc(C2=Nc3cccnc3C(c3ccccc3)=NN2)cc1 | 0 | 0 | -9 | -2 | 0
N#CC(C#N)=C1C=C2C=C(N3CCCCCC3)CCC2CC1 (configuration not stated) | 366* | · | · | · | 891*
Cc1ccc2c(c1)C(=O)C(=O)N2CC(=O)Nc1ccccc1NC(=O)c1ccccn1 | 0 | -1 | 2 | 0 | -1
CCN1C(=O)c2cccc3c(S(=O)(=O)NCc4ccccc4)ccc1c23 | · | 2 | -8 | 1 | ·
N#Cc1ccc(NC(=O)Nc2ccc(Cl)cc2)cc1 | 15* | 8 | -24 | 16 | 22*
O=C(NC(=S)NNC(=O)c1ccccc1O)c1ccc(F)cc1 | · | 32* | -26 | 34* | ·
CCn1c(=O)c(C(=O)NNC(=O)c2ccccc2F)c(O)c2ccccc21 | · | 52* | -11 | 28* | ·
O=C(NNC(=S)NC(=O)c1ccccc1Cl)c1cccc([N+](=O)[O-])c1 | · | 23* | -11 | 28* | ·
CC(C)(C)S(=O)(=O)/C(C#N)=N/Nc1ccc(Cl)cc1 | 11 | 11 | -13 | 15 | 21*
CCOc1ccc(S(=O)(=O)Nc2nc3ccccc3nc2-n2ccc(=NC(=O)c3ccccc3C)cc2)cc1 | 14* | 4 | -6 | 1 | 37*
COc1ccc(C(=O)NNC(=S)NC(=O)C(C)(C)C)cc1 | 17* | 81* | -12 | 78* | 41*
COc1ccc(NC(=O)CNC(=O)C23CC4CC(CC(C4)C2)C3)c(OC)c1 | · | 1 | -10 | 0 | ·
CCOc1ccccc1OCCCC(=O)Nc1cccc(-n2cnnn2)c1C | · | 1 | -6 | 0 | ·
COc1ccc(C2SCCN2C(=S)Nc2ccc(F)cc2)cc1 (configuration not stated) | 1 | 2 | -8 | 3 | 3
Cc1ccc(CCN2CC(C(=O)NC3CCCCC3)CC2=O)cc1 (configuration not stated) | · | 1 | -4 | 1 | ·
CN(C)CCCNS(=O)(=O)c1ccc(N2CCC(c3ccc(Cl)cc3)=N2)cc1 | 1 | 5 | -20 | 20* | -1
COc1ccc(CCn2c(-c3cc([N+](=O)[O-])cc([N+](=O)[O-])c3)nc3nc4ccccc4nc32)cc1OC | 1 | -1 | 12* | 1 | -1
C=CCn1c(SC(C)CC)nc(O)cc1=O (configuration not stated) | 3 | 30* | -32 | 46* | 2
C#CCOCCOCCOCCNc1nc(N2CCN(C(=O)CCCCCCCCCCNC(=O)[C@H]([C@@H](C)CC)n3cc(CCCCCN)nn3)CC2)nc(N2CCN(C(=O)CCCCCCCCCCNC(=O)[C@H](CO)n3cc(CCCCCN)nn3)CC2)n1 | · | 46* | -18 | 22* | ·
CCN1CCN(S(=O)(=O)c2ccc(C)c([N+](=O)[O-])c2)CC1 | 0 | 0 | -6 | 0 | 1
Cc1ccc(C(=O)OCC(=O)c2c[nH]c3ccccc23)cc1 | 1 | 0 | -10 | 1 | 0
CCC(C)(C)C(=O)Nc1ncc(S(=O)(=O)c2ccc([N+](=O)[O-])cc2)s1 | 11 | 22* | -23 | 33* | 12
CC(C)Cc1ccc(C(C)C(=O)OCC(=O)c2c[nH]c3ccccc23)cc1 (configuration not stated) | 7 | 23* | -7 | 28* | 18
O=C(C[C@H]1C/C=C\CC[C@H](Cc2ccc(F)cc2)C(=O)O[C@@H](c2ccccc2)CNC1=O)N[C@@H](CO)Cc1ccccc1 | · | 2 | -3 | 3 | ·
CCN(C(=O)CSc1nnc(-c2ccc(Cl)cc2)n1C)C1CCS(=O)(=O)C1 (configuration not stated) | 1 | 0 | 2 | 0 | 0
SMILES | TRPML3 ag | V1aR counter | OXTR potentiator | OXTR ag | TRPN1 ag
CCOC(=O)c1sc(NC(=O)c2cc(-c3ccc(C)cc3)nc3ccccc23)c(C#N)c1C | 0 | 0 | 6 | 2 | 0
CCN(CCn1cccn1)C(=O)CCc1nnc(CCCc2ccccc2)o1 | 26* | 0 | -5 | 0 | 44*
COC(=O)c1sc(-c2ccc(Cl)cc2)cc1NC(=O)/C=C/C(=O)O | 0 | 15 | -17 | 22* | 2
CC(OC(=O)/C(C#N)=C/c1ccc(N(C)C)cc1)C(=O)N(C)c1ccccc1 (configuration not stated) | · | 16 | -21 | 11 | ·
Cc1ccc(N2C(=O)c3ccc(C(=O)N4CCN(Cc5ccccc5)CC4)cc3C2=O)cc1 | 3 | 40* | -10 | 30* | 9
COc1cccc(-c2c(C(=O)N/N=C(\C)c3cccs3)nnn2-c2nonc2N)c1 | · | 60* | -7 | 44* | ·
Cc1ccc(C(=O)NC(=S)NNC(=O)c2ccc([N+](=O)[O-])cc2)cc1 | · | 4 | -7 | 10 | ·
Cc1ccccc1-n1c(O)c(/C=C/C=Nc2ccccc2)c(=O)[nH]c1=O | 9 | 30* | -15 | 47* | 13
CC(C)(C)c1ccc(NC(=O)C2=CC=CN3CCS(=O)(=O)N=C23)cc1 | · | 2 | -9 | 4 | ·
O=C1/C(=C\c2ccc(O)cc2)SC(=S)N1/N=C/c1ccc(O)cc1 | 7 | 22* | -10 | 24* | 21*
FC(F)(F)c1cnc(NNC(=S)Nc2ccc(Cl)cc2)c(Cl)c1 | 18* | 11 | -5 | 15 | 26*
CC(C)OCCCNC(=O)c1cccc2c1C(=O)c1ccc(Cl)cc1S2(=O)=O | · | -1 | -2 | 1 | ·
N#C/C(=C(/O)C(Cl)(Cl)Cl)c1nc2ccccc2[nH]1 | 5 | 13 | -8 | 15 | 20*
Cc1nc2ccccc2n1CCC(=O)O | 1 | -1 | -4 | 1 | 0
O=C(O)c1ccccc1C(=O)Nc1cccc([N+](=O)[O-])c1 | 1 | 0 | 4 | 2 | -2
O=C(NCCc1ccc(F)cc1)c1cccc2c1C(=O)c1ccc(N3CCC(Cc4ccccc4)CC3)cc1S2(=O)=O | · | 27* | -10 | 30* | ·
CC(C)NC(=O)NC(=O)COc1c(F)c(F)cc(F)c1F | 17* | -1 | -10 | -1 | 0
CN(Cc1ccno1)C(=O)CC1C(=O)NCCN1CC(c1ccccc1)c1ccccc1 (configuration not stated) | 0 | -1 | -9 | -1 | 0
CCOc1ccc(-c2c(C(=O)N/N=C(\C)c3ccco3)nnn2-c2nonc2N)cc1 | · | 23* | -19 | 26* | ·
O=C(Cn1nnc(-c2ccccc2NC(=O)c2ccccc2F)n1)NC1CCCC1 | 0 | 49* | 1 | 47* | 1
O=C(/C=C/c1ccco1)OCC(=O)c1ccc(OC(F)F)cc1 | · | 1 | -6 | -2 | ·
